# Key:
# [1] = system: Human immunodeficiency virus 1; assay: Antiviral activity against wild-type HIV1 pNL4-3 infected in TZM-bl cells by luciferase assay; type: functional, organism-based; settings: Human immunodeficiency virus 1, pNL4-3, TZM-bl
# Summary of the method: (§1)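 TZM-bl cells (LTR-driven luciferase reporter) at 5 × 10^4 per well in RPMI 1640 with 10% dialyzed FBS. They were preincubated 16 h at 37°C with a range of 4′-Ed4T, d4T, 3TC or AZT, then infected with NL4-3-derived clones at MOI 0.01. After 72 h, lysates were read for luciferase, with uninfected background subtracted. EC50 is from % of no-drug signal, reported as mean ± SD of three experiments.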
# [2] = system: Human immunodeficiency virus 1; assay: Antiviral activity against HIV1 pNL4-3 harboring Reverse transcriptase P119S/T165A mutant gene infected in TZM-bl cells after 72 hrs by luciferase assay; type: functional, organism-based; settings: Human immunodeficiency virus 1, pNL4-3, TZM-bl; summary of the method: as §1
# [3] = system: Human immunodeficiency virus 1; assay: Antiviral activity against HIV1 pNL4-3 harboring Reverse transcriptase M184V mutant gene infected in TZM-bl cells after 72 hrs by luciferase assay; type: functional, organism-based; settings: Human immunodeficiency virus 1, pNL4-3, TZM-bl; summary of the method: as §1
# [4] = system: Human immunodeficiency virus 1; assay: Antiviral activity against HIV1 pNL4-3 harboring Reverse transcriptase T165A mutant gene infected in TZM-bl cells after 72 hrs by luciferase assay; type: functional, organism-based; settings: Human immunodeficiency virus 1, pNL4-3, TZM-bl; summary of the method: as §1
# [5] = system: Human immunodeficiency virus 1; assay: Antiviral activity against HIV1 pNL4-3 harboring Reverse transcriptase T165A/M184V mutant gene infected in TZM-bl cells after 72 hrs by luciferase assay; type: functional, organism-based; settings: Human immunodeficiency virus 1, pNL4-3, TZM-bl; summary of the method: as §1
# [6] = system: Human immunodeficiency virus 1; assay: Antiviral activity against HIV1 pNL4-3 harboring Reverse transcriptase P119S/M184V mutant gene infected in TZM-bl cells after 72 hrs by luciferase assay; type: functional, organism-based; settings: Human immunodeficiency virus 1, pNL4-3, TZM-bl; summary of the method: as §1
# [7] = system: Human immunodeficiency virus 1; assay: Antiviral activity against HIV1 pNL4-3 harboring Reverse transcriptase P119S mutant gene infected in TZM-bl cells after 72 hrs by luciferase assay; type: functional, organism-based; settings: Human immunodeficiency virus 1, pNL4-3, TZM-bl; summary of the method: as §1
# [8] = system: Human immunodeficiency virus 1; assay: Antiviral activity against HIV1 pNL4-3 harboring Reverse transcriptase P119S/T165A/M184V mutant gene infected in TZM-bl cells after 72 hrs by luciferase assay; type: functional, organism-based; settings: Human immunodeficiency virus 1, pNL4-3, TZM-bl; summary of the method: as §1
# [9] = system: Human immunodeficiency virus 1; assay: Antiviral activity against HIV1 pNL4-3 harboring chimeric pTKD infected in TZM-bl cells after 72 hrs by luciferase assay; type: functional, organism-based; settings: Human immunodeficiency virus 1, pNL4-3, TZM-bl; summary of the method: as §1
# [10] = system: Cc1cn([C@H]2C[C@H](O)[C@@H](COP(=O)(O)OP(=O)(O)OP(=O)(O)O)O2)c(=O)[nH]c1=O; assay: Activity of HIV1 Reverse transcriptase T165A mutant; settings: Human immunodeficiency virus 1
# [11] = system: Cc1cn([C@H]2C[C@H](O)[C@@H](COP(=O)(O)OP(=O)(O)OP(=O)(O)O)O2)c(=O)[nH]c1=O; assay: Ratio of Kcat to Km for HIV1 Reverse transcriptase T165A mutant; settings: Human immunodeficiency virus 1
# [12] = system: Cc1cn([C@H]2C[C@H](O)[C@@H](COP(=O)(O)OP(=O)(O)OP(=O)(O)O)O2)c(=O)[nH]c1=O; assay: Ratio of Kcat to Km for HIV1 Reverse transcriptase P119S/T165A mutant; settings: Human immunodeficiency virus 1
# [13] = system: Cc1cn([C@H]2C[C@H](O)[C@@H](COP(=O)(O)OP(=O)(O)OP(=O)(O)O)O2)c(=O)[nH]c1=O; assay: Activity of HIV1 Reverse transcriptase P119S/T165A mutant; settings: Human immunodeficiency virus 1
# [14] = system: Human immunodeficiency virus type 1 reverse transcriptase (Human immunodeficiency virus 1), Q72547 [T165A,M184V]; assay: Ratio of Ki to Km for HIV1 Reverse transcriptase T165A/M184V mutant
# Summary of the method: (§2)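 Steady-state inhibition of dTTP incorporation used 2.5 nM wild-type or mutant RT and 250 nM DNA/RNA 23-mer/36-mer primer/template. Apparent dTTP Km was measured across varied 4′-Ed4TTP or d4TTP to give Ki. Ki/Km(dTTP) served as the inhibition index.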
# [15] = target: Human immunodeficiency virus type 1 reverse transcriptase (Human immunodeficiency virus 1, UniProt Q72547, T165A); assay: Inhibition of HIV1 Reverse transcriptase T165A mutant; summary of the method: as §2
# [16] = target: Human immunodeficiency virus type 1 reverse transcriptase (Human immunodeficiency virus 1) (UniProt Q72547); assay: Ratio of Ki to Km for wild-type HIV1 Reverse transcriptase; summary of the method: as §2
# [17] = target: Human immunodeficiency virus type 1 reverse transcriptase (Human immunodeficiency virus 1, UniProt Q72547, P119S); assay: Inhibition of HIV1 Reverse transcriptase P119S mutant; summary of the method: as §2
# [18] = system: Human immunodeficiency virus type 1 reverse transcriptase (Human immunodeficiency virus 1), Q72547 [M184V]; assay: Ratio of Ki to Km for HIV1 Reverse transcriptase M184V mutant; summary of the method: as §2
# [19] = target: Human immunodeficiency virus type 1 reverse transcriptase (Human immunodeficiency virus 1, UniProt Q72547, M184V/P119S/T165A); assay: Inhibition of HIV1 Reverse transcriptase P119S/T165A/M184V mutant; summary of the method: as §2
# [20] = target: Human immunodeficiency virus type 1 reverse transcriptase (Human immunodeficiency virus 1, UniProt Q72547, M184V); assay: Inhibition of HIV1 Reverse transcriptase M184V mutant; summary of the method: as §2
# [21] = system: Human immunodeficiency virus type 1 reverse transcriptase (Human immunodeficiency virus 1), Q72547 [P119S,T165A]; assay: Ratio of Ki to Km for HIV1 Reverse transcriptase P119S/T165A mutant; summary of the method: as §2
# [22] = target: Human immunodeficiency virus type 1 reverse transcriptase (Human immunodeficiency virus 1, UniProt Q72547); assay: Inhibition of wild-type HIV1 Reverse transcriptase
# Summary of the method: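 Same steady-state dTTP incorporation reaction: 250 nM DNA 23-mer/RNA 36-mer primer/template, 2.5 nM RT, Tris-HCl pH 8.0/NaCl/MgCl2/DTT/BSA buffer, 37°C. The analog triphosphate inhibitor was added at various concentrations. Apparent dTTP Km was measured at each inhibitor level to derive Ki, and Ki/Km(dTTP) was used as an inhibition-efficiency index.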
# [23] = system: Human immunodeficiency virus type 1 reverse transcriptase (Human immunodeficiency virus 1), Q72547 [P119S,M184V]; assay: Ratio of Ki to Km for HIV1 Reverse transcriptase P119S/M184V mutant; summary of the method: as §2
# [24] = target: Human immunodeficiency virus type 1 reverse transcriptase (Human immunodeficiency virus 1, UniProt Q72547, M184V/P119S); assay: Inhibition of HIV1 Reverse transcriptase P119S/M184V mutant; summary of the method: as §2
# [25] = target: Human immunodeficiency virus type 1 reverse transcriptase (Human immunodeficiency virus 1, UniProt Q72547, P119S/T165A); assay: Inhibition of HIV1 Reverse transcriptase P119S/T165A mutant; summary of the method: as §2
# [26] = system: Human immunodeficiency virus type 1 reverse transcriptase (Human immunodeficiency virus 1), Q72547 [T165A]; assay: Ratio of Ki to Km for HIV1 Reverse transcriptase T165A mutant; summary of the method: as §2
# [27] = target: Human immunodeficiency virus type 1 reverse transcriptase (Human immunodeficiency virus 1, UniProt Q72547, M184V/T165A); assay: Inhibition of HIV1 Reverse transcriptase T165A/M184V mutant; summary of the method: as §2
# [28] = system: Human immunodeficiency virus type 1 reverse transcriptase (Human immunodeficiency virus 1), Q72547 [P119S,T165A,M184V]; assay: Ratio of Ki to Km for HIV1 Reverse transcriptase P119S/T165A/M184V mutant; summary of the method: as §2
# [29] = system: Human immunodeficiency virus type 1 reverse transcriptase (Human immunodeficiency virus 1), Q72547 [P119S]; assay: Ratio of Ki to Km for HIV1 Reverse transcriptase P119S mutant; summary of the method: as §2
# [30] = system: Cc1cn([C@H]2C[C@H](O)[C@@H](COP(=O)(O)OP(=O)(O)OP(=O)(O)O)O2)c(=O)[nH]c1=O; assay: Ratio of Kcat to Km for HIV1 Reverse transcriptase P119S mutant; settings: Human immunodeficiency virus 1
# [31] = system: Cc1cn([C@H]2C[C@H](O)[C@@H](COP(=O)(O)OP(=O)(O)OP(=O)(O)O)O2)c(=O)[nH]c1=O; assay: Activity of HIV1 Reverse transcriptase P119S mutant; settings: Human immunodeficiency virus 1
# [32] = system: Cc1cn([C@H]2C[C@H](O)[C@@H](COP(=O)(O)OP(=O)(O)OP(=O)(O)O)O2)c(=O)[nH]c1=O; assay: Ratio of Kcat to Km for HIV1 Reverse transcriptase M184V mutant; settings: Human immunodeficiency virus 1
# [33] = system: Cc1cn([C@H]2C[C@H](O)[C@@H](COP(=O)(O)OP(=O)(O)OP(=O)(O)O)O2)c(=O)[nH]c1=O; assay: Activity of HIV1 Reverse transcriptase M184V mutant; settings: Human immunodeficiency virus 1
molecule,measurement,setting,value
Nc1ccn([C@@H]2CS[C@H](CO)O2)c(=O)n1 [LAMIVUDINE],EC50,[1],650 nM
same,EC50,[2],2100 nM
same,EC50,[3],> 60000 nM
same,EC50,[4],1080 nM
same,EC50,[5],> 60000 nM
same,EC50,[6],> 60000 nM
same,EC50,[7],470 nM
same,EC50,[8],> 60000 nM
same,EC50,[9],> 60000 nM
Human immunodeficiency virus type 1 reverse transcriptase (Human immunodeficiency virus 1) (from UniProt Q72547) T165A,Km,[10],0.1 µM
same,kcat,[10],2.7 ×10⁻⁵ /s
same,kcat/Km (10'-2/microM/s),[11],2.7
"Human immunodeficiency virus type 1 reverse transcriptase (Human immunodeficiency virus 1) (from UniProt Q72547) P119S,T165A",kcat/Km (10'-2/microM/s),[12],5.1
same,Km,[13],0.07 µM
same,kcat,[13],3.6 ×10⁻⁴ /s
C=C[C@@]1(COP(=O)(O)OP(=O)(O)OP(=O)(O)O)C=C[C@H](n2cc(C)c(=O)[nH]c2=O)O1,Ki/Km,[14],6
same,Ki,[15],80 nM
same,Ki/Km,[16],0.45
same,Ki,[17],110 nM
same,Ki/Km,[18],1.7
same,Ki,[19],730 nM
same,Ki,[20],210 nM
same,Ki/Km,[21],0.34
same,Ki,[22],54 nM
same,Ki/Km,[23],3.6
same,Ki,[24],640 nM
same,Ki,[25],24 nM
same,Ki/Km,[26],0.8
same,Ki,[27],660 nM
same,Ki/Km,[28],4.9
same,Ki/Km,[29],0.85
Human immunodeficiency virus type 1 reverse transcriptase (Human immunodeficiency virus 1) (from UniProt Q72547) P119S,kcat/Km (10'-2/microM/s),[30],2.5
same,Km,[31],0.13 µM
same,kcat,[31],3.3 ×10⁻⁴ /s
Human immunodeficiency virus type 1 reverse transcriptase (Human immunodeficiency virus 1) (from UniProt Q72547) M184V,kcat/Km (10'-2/microM/s),[32],2.6
same,kcat,[33],3.1 ×10⁻⁴ /s
C=C[C@@]1(CO)C=C[C@H](n2cc(C)c(=O)[nH]c2=O)O1,EC50,[1],370 nM
same,EC50,[2],350 nM
same,EC50,[3],980 nM
same,EC50,[4],580 nM
same,EC50,[5],1320 nM
same,EC50,[6],1380 nM
same,EC50,[7],510 nM
same,EC50,[8],1960 nM
same,EC50,[9],2100 nM
